Legend:
Mus musculus [1] = experiment: Acute toxicity in CL57BL/6 mouse assessed as effect on serum amylase level at 25 mg/kg, iv administered as single dose after 24 hrs; assay type: organism-based; parameters: dose 25 mg/kg, route intravenous; settings: in vivo
Method in brief: (§1)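 Female C57BL/6 mice, four per group, randomized, each given one tail-vein injection of a 2 mg/mL solution in 1:1 NMP:Solutol HS15 diluted with saline; a vehicle-only group served as control. Mice were watched for the first hour and sacrificed at 24 h with necropsy. Serum was collected and run on an automated chemistry and electrolyte analyser.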

Mus musculus [2] = experiment: Acute toxicity in CL57BL/6 mouse assessed as effect on serum Na+ level at 25 mg/kg, iv administered as single dose after 24 hrs; assay type: organism-based; parameters: dose 25 mg/kg, route intravenous; settings: in vivo; method in brief: as §1
Mus musculus [3] = experiment: Acute toxicity in CL57BL/6 mouse assessed as effect on eosinophils percent at 25 mg/kg, iv administered as single dose after 24 hrs; assay type: organism-based; parameters: dose 25 mg/kg, route intravenous; settings: in vivo
Method in brief: as §1, with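 “watched closely” for “watched”, “Whole blood” for “Serum”, “taken for complete blood counts” for “collected and run”, “haematology” for “chemistry and electrolyte”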

Rattus norvegicus [4] = experiment: Half life in fasted Sprague-Dawley rat plasma at 5 mg/kg, iv by LC/MS/MS analysis; assay type: ADME, organism-based; parameters: dose 5 mg/kg, route intravenous; settings: in vivo
Method in brief: (§2)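 Male Sprague-Dawley rats, 3 per treatment, carried jugular cannulae and were fasted 12 h with water. Compound was formulated at 2 mg/mL in 1:1 NMP:Solutol HS15 diluted with saline. Dosing was 5 mg/kg iv or 25 mg/kg oral gavage. Blood was drawn predose and at 5, 15, 30 min, 1, 3 and 6 h. Plasma was quantified by LC-MS/MS against an 8-point standard curve.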

Mus musculus [5] = experiment: Toxicity in HBV infected transgenic 1.3.32 mouse assessed as elevation in serum bilirubin level at 7.9 to 25 mg/kg, po qd for 14 days; assay type: organism-based; parameters: dose 7.9-25 mg/kg, route oral; settings: in vivo, 336 h
Method in brief: (§3)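 HBV-transgenic mice (strain 1.3.32), 10 per group, randomised; oral gavage once daily for 14 days at 25 or 7.9 mg/kg in NMP:Solutol HS15/saline vehicle; vehicle-only group. Weighed before the first dose and after 3 days; observed one hour after each dose. Tail-vein blood taken before dosing, at day 7 and at day 14 necropsy, each 3 h post-dose, for serum chemistry.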

Mus musculus [6] = experiment: Acute toxicity in CL57BL/6 mouse assessed as effect on serum creatinine level at 25 mg/kg, iv administered as single dose after 24 hrs; assay type: organism-based; parameters: dose 25 mg/kg, route intravenous; settings: in vivo; method in brief: as §1
Mus musculus [7] = experiment: Acute toxicity in CL57BL/6 mouse assessed as effect on mean platelet volume at 25 mg/kg, iv administered as single dose after 24 hrs; assay type: organism-based; parameters: dose 25 mg/kg, route intravenous; settings: in vivo
Method in brief: as §1, with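 “watched closely” for “watched”, “Whole blood” for “Serum”, “taken for complete blood counts” for “collected and run”, “haematology” for “chemistry and electrolyte”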

Mus musculus [8] = experiment: Acute toxicity in CL57BL/6 mouse assessed as effect on hemoglobin concentration at 25 mg/kg, iv administered as single dose after 24 hrs; assay type: organism-based; parameters: dose 25 mg/kg, route intravenous; settings: in vivo
Method in brief: as §1, with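 “watched closely” for “watched”, “Whole blood” for “Serum”, “taken for complete blood counts” for “collected and run”, “haematology” for “chemistry and electrolyte”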

Hepatitis B virus [9] = experiment: Antiviral activity against lamivudine/telbivudine-resistant Hepatitis B virus harboring polymerase L528M and M552V mutant in human HepG2 cells assessed as inhibition of HBsAg secretion by ELISA; assay type: functional, organism-based
Mus musculus [10] = experiment: Toxicity in HBV infected transgenic 1.3.32 mouse assessed as change in serum total protein level at 7.9 to 25 mg/kg, po qd for 14 days; assay type: organism-based; parameters: dose 7.9-25 mg/kg, route oral; settings: in vivo, 336 h; method in brief: as §3
Hepatitis B virus [11] = experiment: Antiviral activity against adefovir-resistant Hepatitis B virus harboring polymerase A529V mutant in human HepG2 cells assessed as inhibition of HBsAg secretion by ELISA; assay type: functional, organism-based
Mus musculus [12] = experiment: Acute toxicity in CL57BL/6 mouse assessed as effect on mean corpuscular at 25 mg/kg, iv administered as single dose after 24 hrs; assay type: organism-based; parameters: dose 25 mg/kg, route intravenous; settings: in vivo
Method in brief: as §1, with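 “watched closely” for “watched”, “Whole blood” for “Serum”, “taken for complete blood counts” for “collected and run”, “haematology” for “chemistry and electrolyte”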

Mus musculus [13] = experiment: Acute toxicity in CL57BL/6 mouse assessed as effect on serum alanine aminotransferase level at 25 mg/kg, iv administered as single dose after 24 hrs; assay type: organism-based; parameters: dose 25 mg/kg, route intravenous; settings: in vivo; method in brief: as §1
Mus musculus [14] = experiment: Acute toxicity in CL57BL/6 mouse assessed as effect on serum glucose level at 25 mg/kg, iv administered as single dose after 24 hrs; assay type: organism-based; parameters: dose 25 mg/kg, route intravenous; settings: in vivo; method in brief: as §1
Hepatitis B virus [15] = experiment: Antiviral activity against lamivudine/telbivudine-resistant Hepatitis B virus harboring polymerase M552I mutant in human HepG2 cells assessed as inhibition of HBsAg secretion by ELISA; assay type: functional, organism-based
Mus musculus [16] = experiment: Acute toxicity in CL57BL/6 mouse assessed as effect on monocytes count at 25 mg/kg, iv administered as single dose after 24 hrs; assay type: organism-based; parameters: dose 25 mg/kg, route intravenous; settings: in vivo
Method in brief: as §1, with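 “watched closely” for “watched”, “Whole blood” for “Serum”, “taken for complete blood counts” for “collected and run”, “haematology” for “chemistry and electrolyte”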

Mus musculus [17] = experiment: Toxicity in HBV infected transgenic 1.3.32 mouse assessed as weight loss at 7.9 to 25 mg/kg, po qd for 14 days; assay type: organism-based; parameters: dose 7.9-25 mg/kg, route oral; settings: in vivo, 336 h; method in brief: as §3
Mus musculus [18] = experiment: Acute toxicity in CL57BL/6 mouse assessed as effect on serum total protein level at 25 mg/kg, iv administered as single dose after 24 hrs; assay type: organism-based; parameters: dose 25 mg/kg, route intravenous; settings: in vivo
Method in brief: (§4)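 Female C57BL/6 mice, four per group, randomised; single tail-vein bolus in NMP:Solutol HS15 (1:1) diluted with saline to 2 mg/mL, injected within 10 min of preparation; vehicle-only group. Close observation for the first hour; sacrifice and necropsy at 24 h. Whole-blood complete blood counts and serum chemistry, including total bilirubin and total protein, were measured.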

Mus musculus [19] = experiment: Toxicity in HBV infected transgenic 1.3.32 mouse assessed as change in serum K+ level at 7.9 to 25 mg/kg, po qd for 14 days; assay type: organism-based; parameters: dose 7.9-25 mg/kg, route oral; settings: in vivo, 336 h; method in brief: as §3
Rattus norvegicus [20] = experiment: Total body clearance in fasted Sprague-Dawley rat at 5 mg/kg, iv by LC/MS/MS analysis; assay type: ADME, organism-based; parameters: dose 5 mg/kg, route intravenous; settings: in vivo; method in brief: as §2
Mus musculus [21] = experiment: Toxicity in HBV infected transgenic 1.3.32 mouse assessed as change in serum phosphorus level at 7.9 to 25 mg/kg, po qd for 14 days; assay type: organism-based; parameters: dose 7.9-25 mg/kg, route oral; settings: in vivo, 336 h; method in brief: as §3
Mus musculus [22] = experiment: Toxicity in HBV infected transgenic 1.3.32 mouse assessed as behavioral changes at 7.9 to 25 mg/kg, po qd for 14 days; assay type: organism-based; parameters: dose 7.9-25 mg/kg, route oral; settings: in vivo, 336 h; method in brief: as §3
Mus musculus [23] = experiment: Toxicity in HBV infected transgenic 1.3.32 mouse assessed as change in serum glucose level at 7.9 to 25 mg/kg, po qd for 14 days; assay type: organism-based; parameters: dose 7.9-25 mg/kg, route oral; settings: in vivo, 336 h; method in brief: as §3
Mus musculus [24] = experiment: Toxicity in HBV infected transgenic 1.3.32 mouse assessed as change in blood urea nitrogen level at 7.9 to 25 mg/kg, po qd for 14 days; assay type: organism-based; parameters: dose 7.9-25 mg/kg, route oral; settings: in vivo, 336 h; method in brief: as §3
Mus musculus [25] = experiment: Toxicity in HBV infected transgenic 1.3.32 mouse assessed as change in serum Ca2+ level at 7.9 to 25 mg/kg, po qd for 14 days; assay type: organism-based; parameters: dose 7.9-25 mg/kg, route oral; settings: in vivo, 336 h; method in brief: as §3
Mus musculus [26] = experiment: Toxicity in HBV infected transgenic 1.3.32 mouse assessed as morphological changes at 7.9 to 25 mg/kg, po qd for 14 days; assay type: organism-based; parameters: dose 7.9-25 mg/kg, route oral; settings: in vivo, 336 h; method in brief: as §3
Rattus norvegicus [27] = experiment: Volume of distribution at steady state in fasted Sprague-Dawley rat at 5 mg/kg, iv by LC/MS/MS analysis; assay type: ADME, organism-based; parameters: dose 5 mg/kg, route intravenous; settings: in vivo; method in brief: as §2
Mus musculus [28] = experiment: Acute toxicity in CL57BL/6 mouse assessed as effect on white blood cells count at 25 mg/kg, iv administered as single dose after 24 hrs; assay type: organism-based; parameters: dose 25 mg/kg, route intravenous; settings: in vivo; method in brief: as §4
Mus musculus [29] = experiment: Acute toxicity in CL57BL/6 mouse assessed as effect on serum total bilirubin level at 25 mg/kg, iv administered as single dose after 24 hrs; assay type: organism-based; parameters: dose 25 mg/kg, route intravenous; settings: in vivo; method in brief: as §1
Rattus norvegicus [30] = experiment: Oral bioavailability in fasted Sprague-Dawley rat at 25 mg/kg after 6 hrs by LC/MS/MS analysis; assay type: ADME, organism-based; settings: in vivo; method in brief: as §2
Mus musculus [31] = experiment: Toxicity in HBV infected transgenic 1.3.32 mouse assessed as elevation in serum alanine aminotransferase level at 7.9 to 25 mg/kg, po qd for 14 days; assay type: organism-based; parameters: dose 7.9-25 mg/kg, route oral; settings: in vivo, 336 h; method in brief: as §3

SMILES: Fc1cccc(Cl)c1C1CC(c2ccc(Cl)cc2)Nc2ncnn21 (racemic)
- Activity (Mus musculus [1]): Non-toxic
- Activity (Mus musculus [2]): Non-toxic
- Activity (Mus musculus [3]): Non-toxic
- t1/2 (Rattus norvegicus [4]): 2.17 h
- Activity (Mus musculus [5]): Toxic
- Activity (Mus musculus [6]): Non-toxic
- Activity (Mus musculus [7]): Non-toxic
- Activity (Mus musculus [8]): Non-toxic
- EC50 (Hepatitis B virus [9]): 10.3 µM
- Activity (Mus musculus [10]): Non-toxic
- EC50 (Hepatitis B virus [11]): 5.8 µM
- Activity (Mus musculus [12]): Non-toxic
- Activity (Mus musculus [13]): Non-toxic
- Activity (Mus musculus [14]): Non-toxic
- EC50 (Hepatitis B virus [15]): 9.1 µM
- Activity (Mus musculus [16]): Non-toxic
- Activity (Mus musculus [17]): Non-toxic
- Activity (Mus musculus [18]): Non-toxic
- Activity (Mus musculus [19]): Non-toxic
- CL (Rattus norvegicus [20]): 12 mL/min/kg
- Activity (Mus musculus [21]): Non-toxic
- Activity (Mus musculus [22]): Non-toxic
- Activity (Mus musculus [23]): Non-toxic
- Activity (Mus musculus [24]): Non-toxic
- Activity (Mus musculus [25]): Non-toxic
- Activity (Mus musculus [26]): Non-toxic
- Vdss (Rattus norvegicus [27]): 1.6 L/kg
- Activity (Mus musculus [28]): Non-toxic
- Activity (Mus musculus [29]): Non-toxic
- F (Rattus norvegicus [30]): 31%
- Activity (Mus musculus [31]): Toxic

— ChEMBL document CHEMBL1811844, “Design, synthesis, and biological evaluation of triazolo-pyrimidine derivatives as novel inhibitors of hepatitis B virus surface antigen (HBsAg) secretion” (J Med Chem, 2011)
